M1 antag – blocks the rat M1 muscarinic receptor response to acetylcholine; P08482; CHO-M1 cells, Fluo-4 calcium, ACh EC80 antagonist mode; stronger effect = lower value; B-score at 10 µM; 64,000 compounds, 3.4% hits; AID 628;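 active = calcium fluorescence response, raw or row-and-column corrected B-score, differing from the plate sample mean either way at a set confidence level, mostly lower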
Target sequence (P08482 whole entry, looked up): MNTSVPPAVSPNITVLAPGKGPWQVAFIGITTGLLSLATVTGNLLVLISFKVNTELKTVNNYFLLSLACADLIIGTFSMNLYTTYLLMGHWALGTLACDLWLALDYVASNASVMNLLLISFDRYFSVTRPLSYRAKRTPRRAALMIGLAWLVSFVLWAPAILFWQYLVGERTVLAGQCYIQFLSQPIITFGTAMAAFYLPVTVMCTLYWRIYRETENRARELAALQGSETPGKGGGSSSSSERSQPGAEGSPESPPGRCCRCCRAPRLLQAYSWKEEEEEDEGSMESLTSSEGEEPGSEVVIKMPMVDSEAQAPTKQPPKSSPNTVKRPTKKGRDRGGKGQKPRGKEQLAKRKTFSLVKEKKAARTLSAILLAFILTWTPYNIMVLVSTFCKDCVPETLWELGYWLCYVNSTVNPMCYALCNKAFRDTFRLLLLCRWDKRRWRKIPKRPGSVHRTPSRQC
D1 mod – allosterically modulates the human D1 dopamine receptor | AID 641 | B-score at 10 µM | P21728 | HEK293 D1, CRE-luciferase, dopamine EC30 potentiation; actives deviate in either direction | 58,000 compounds, 5.9% hits;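 active = luminescence count or its row- and column-corrected plate score outside the 99.7% band of the plate's sample wells, on either side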
AP complement – orthogonal test for alternative complement pathway inhibitors. inhibition, % at 5 µM. AID 1235. 62,000 compounds, 0.08% hits. Human serum alternative complement pathway, LPS-coated ELISA, C3 deposition; tested in compound mixtures;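 active = inhibition above 30% in each of the two pooled mixtures holding the compound, so the lower value exceeds 30%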;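 note: 0% = serum in Mg-EGTA without compound and 100% = EDTA serum blank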
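Test system – human serum alternative complement pathway, C3 deposition on LPS-coated wells · Buffer or medium – diluted human serum in Mg2+-EGTA GVB++ · Compound dosing – 5 µM each compound, pools of ten, 50 µM per pool · Schedule – 1 h serum-compound exposure at 37 °C · Measured by – Anti-C3 ELISA, OD 450 nm · Read-out basis – percent inhibition of C3 deposition onto LPS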
M1 ag – M1 muscarinic receptor agonism; CHO-M1 cells, Fluo-4 calcium fluorescence, agonist mode; stronger effect = higher value; B-score at 10 µM; 64,000 compounds, 3% hits; AID 626;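 active = fluorescence rise, raw or as B-score row- and column-corrected plate score, outside the 99.7% band of its plate's samples, either direction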
Htt clearance – compounds clearing mutant huntingtin protein; HeLa Exon1htt(103Q)mCFP, aggregate imaging; zero = plate's median compound well; inhibition, % at 1.5 µM; 47,000 compounds, 0.42% hits; AID 853;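 active = inhibition of aggregate fluorescence above about 70%, also judged a hit by eye on the cell image, limit read from the data, passing the limit was not always enough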;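 note: cells exposed to compound for three days before fixation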
D1 PAM confirm – confirmation of human D1 dopamine receptor allosteric modulators; luminescence at 10 µM; 2,200 compounds, 88% hits; shares compounds with D1 mod; HEK293 D1 CRE-luciferase, dopamine EC30 potentiation; stronger effect = higher value;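 active = luminescence in either of two replicates above the same-plate mean plus 3 SD of the low-dose dopamine control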
D1 ag no DA – D1 (human) signaling in absence of dopamine; 1,900 compounds, 0.8% hits; HEK293 D1 CRE-luciferase, luminescence, no dopamine; stronger effect = higher value; luminescence at 10 µM; shares compounds with D1 mod; in the data active = luminescence above about 3900
Isoprot counter – alters isoproterenol CRE-luciferase response in HEK293 cells; shares compounds with D1 mod; HEK293 D1 CRE-luciferase, isoproterenol EC30 counter-screen; calls only at 10 µM; 2,200 compounds, 63% hits; AID 647;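 active = luminescence in either replicate above plate mean of wells with a partly effective reference agonist dose plus 3 SD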;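 note: isoproterenol raises cAMP through native beta-adrenoceptor Gs so signal bypasses D1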
The depositor's hits bear a star. The list is not random: actives were taken first. Their share in the collection is about 9%.

How did Cc1c(NC(=O)CSc2nnc(-c3cccc(Cl)c3)o2)c(=O)n(-c2ccccc2)n1C do in these assays?
M1 antag: 0.0031; D1 mod: 0.18; AP complement: 10; M1 ag: -0.35; Htt clearance: -39

How did CCOc1ccccc1C1NC(=O)NC(C)=C1C(=O)OC1CCCCC1 (centres undefined) do in these assays?
M1 antag: 0.49; D1 mod: 4.2*; AP complement: 13; M1 ag: 1.3; Htt clearance: 17; D1 PAM confirm: 5388*; D1 ag no DA: 1456; Isoprot counter: inactive

How did CC(C)(C)C(=O)Cn1c(=N)n(Cc2ccccc2Cl)c2ccccc21 do in these assays?
Htt clearance: 9

What do the screens show for `O=C(Nc1ccc2snnc2c1)N1CCN(c2ccccc2)CC1`?
M1 antag: -0.54; D1 mod: -1.3; AP complement: 23; M1 ag: 0.068; Htt clearance: -22

Results for CCn1cc([N+](=O)[O-])c(C(=O)N2N=C3/C(=C/c4cccs4)CCCC3C2c2cccs2)n1 (centres undefined) ?
Htt clearance: -10

How did Cn1c(N2CCCC2)nc2c1c(=O)n(Cc1ccc(F)cc1)c(=O)n2C do in these assays?
M1 antag: 0.84; D1 mod: 4.5*; AP complement: -2; M1 ag: 0.22; Htt clearance: -13; D1 PAM confirm: 12452*; D1 ag no DA: 1616; Isoprot counter: active

How did COc1ccc(C(=O)CSc2ncn[nH]2)cc1OC do in these assays?
M1 antag: 0.38; D1 mod: 18*; AP complement: 7; M1 ag: -0.34; D1 PAM confirm: 17148*; D1 ag no DA: 1644; Isoprot counter: active

What do the screens show for `CCCCCn1c(-c2ccco2)nc2nc3ccccc3nc21`?
M1 antag: -0.39; D1 mod: 12*; AP complement: -10; M1 ag: 0.012; Htt clearance: 9; D1 PAM confirm: 18024*; D1 ag no DA: 1828; Isoprot counter: active

Results for CNC(=O)c1cc(C)c(-c2ccccc2)s1 ?
M1 antag: 0.086; D1 mod: -2.1; AP complement: 7; M1 ag: -0.14

How did CCOC(=O)c1cc(C(=O)OCC)cc(-n2c(C)cc(C(=O)CN3CCOCC3)c2C)c1 do in these assays?
M1 antag: 1; D1 mod: 4.9*; AP complement: -14; M1 ag: 0.12; D1 PAM confirm: 7880*; Isoprot counter: inactive

How did CCc1ccc(-c2nc(CN3CCCC(C(=O)O)C3)c(C)o2)cc1 (centres undefined) do in these assays?
M1 antag: -0.42; D1 mod: -0.054; AP complement: 21; M1 ag: -0.67; Htt clearance: -29

Results for N#Cc1cc2ccccc2nc1SCc1ccccn1 ?
M1 antag: 0.56; D1 mod: 4.4*; AP complement: 2; M1 ag: 1.8; Htt clearance: 14; D1 PAM confirm: 8624*; Isoprot counter: active

Results for CCOc1ccc(Br)cc1-c1noc(-c2cccs2)n1 ?
M1 antag: 0.095; D1 mod: 6.7*; AP complement: 12; M1 ag: -1.3; Htt clearance: 2; D1 PAM confirm: 22604*; D1 ag no DA: 1692; Isoprot counter: active

How did CCOc1ccccc1CNS(=O)(=O)c1ccc2[nH]c(=O)sc2c1 do in these assays?
M1 antag: -0.71; D1 mod: -0.0013; AP complement: 13; M1 ag: 0.98

How did COc1ccc(S(=O)(=O)N2CCSC2c2ccc(OC)c(OC)c2)cc1 (centres undefined) do in these assays?
M1 antag: -0.63; D1 mod: 4.2*; AP complement: 20; M1 ag: -1.2; D1 PAM confirm: 10220*; D1 ag no DA: 1664; Isoprot counter: inactive

What do the screens show for `Cc1nnsc1NC(=O)OCC(C)(C)C`?
Htt clearance: 42

Assay outcomes deposited in PubChem by several laboratories.
